From ChEMBL document CHEMBL1124575, “Water-soluble third generation antitumor platinum complexes, [2,2-bis (aminomethyl)-1,3-propanediol-N,N']-[1,1-cyclobutanedicarboxylato (2-)-O,O']platinum(II) and [1,1-cyclobutanedicarboxylato(2-)-O,O'] [tetrahydro-4H-pyran-4,4-dimethanamine-N,N']platinum(II)” (J Med Chem, 1989) come the findings set out here.

A short description of data set [1]: Solubility in water. As to conditions: buffer. The class given is physicochemical.
For data set [2], the system named is P388. As to the kind of experiment: Antitumor activity against murine tumor cells, P388 in BDF1 mice administered 100 mg/kg intraperitoneally on days 1,5, and 9 relative to tumor inoculation. The class given is functional, organism-based. Details: dose 100 mg/kg. Conditions: Mus musculus, at 100 mg/kg. Summed up: (§1)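 L1210, cisplatin-resistant L1210 and P388 leukemias implanted in BDF1 mice and maintained per National Cancer Institute protocols. Drug given ip on days 1, 5 and 9 after inoculation, with 30-day observation. The end point is % ILS versus controls, with >25% needed for activity. Reduction of ILS or body weight by >15% is rated toxic.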

Data set [3] relates to L1210. As to the kind of experiment: Antitumor activity against murine tumor cells L1210 cisplatin resistant leukemia in BDF1 mice administered mg/Kg intraperitoneally on days 1,5, and 9 relative to tumor inoculation; Inactive. As to conditions: Mus musculus. It counts as functional. Summed up: as §1
The subject of data set [4] is Colon 26. Kind of data set: Antitumor activity against murine tumor cells Colon 26 in BALB / C mice administered 50 mg/Kg intraperitoneally on days 1,5, and 9 relative to tumor inoculation. It counts as functional, cell-based. As to conditions: Mus musculus. The method, boiled down: (§2)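 Colon 26 carcinoma grown in Balb/C mice following National Cancer Institute protocols. Intraperitoneal dosing on days 1, 5 and 9 after tumor inoculation, with survival followed for 30 days. Activity is scored as % ILS over control mice, and ILS >25% is required. Toxicity is a >15% drop in ILS or body weight versus controls.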

Data set [5] concerns B16. Kind of data set: Antitumor activity against murine tumor cells B16 in C57BC mice administered 12.5 mg/Kg intraperitoneally on days 1-9 relative to tumor inoculation. Conditions: Mus musculus. It counts as functional. The method, boiled down: (§3)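 B16 melanoma in C57BC/6 mice, propagated per National Cancer Institute protocols. Drug given ip daily on days 1-9 after tumor inoculation, with observation for 60 days. Read-out is % increase in life span (ILS) over controls. ILS >25% counts as active. Treatment cutting ILS or body weight by >15% versus controls is rated toxic.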

The subject of data set [6] is MX1. As to the kind of experiment: Percent tumor weight inhibition (TWI) in athymic mice at an optimal dose of 50 mg/kg in breast MX-1 cells. The class given is functional, organism-based. Details: dose 50 mg/kg. Conditions: Mus musculus.
For data set [7], the system named is L1210. Kind of data set: Antitumor activity against murine tumor cells L1210 in BDF1 mice administered 100 mg/kg intraperitoneally on days 1,5, and 9 relative to tumor inoculation. It counts as functional, organism-based. Details: dose 100 mg/kg. Conditions: Mus musculus, at 100 mg/kg. The method, boiled down: as §1
The subject of data set [8] is Mus musculus. As to the kind of experiment: Percent tumor weight inhibition (TWI) in athymic mice at an optimal dose of 50 mg/kg in […] cells. The class given is functional, organism-based. Details: dose 50 mg/kg.
Data set [9] deals with L1210. Kind of data set: Antitumor activity against murine tumor cells L1210 cisplatin resistant leukemia in BDF1 mice administered mg/Kg intraperitoneally on days 1,5, and 9 relative to tumor inoculation; In active. The class given is functional. Conditions: Mus musculus. The method, boiled down: as §1
Data set [10] has as its system L1210. As to the kind of experiment: Antitumor activity against murine tumor cells L1210 in BDF1 mice administered 6.2 mg/kg intraperitoneally on days 1,5, and 9 relative to tumor inoculation. Details: dose 6.2 mg/kg. The class given is functional, organism-based. As to conditions: Mus musculus, at 6.2 mg/kg. Summed up:
as §1

Data set [11] has as its system P388. Kind of data set: Antitumor activity against murine tumor cells, P388 in BDF1 mice administered 3 mg/kg intraperitoneally on days 1,5, and 9 relative to tumor inoculation. It counts as functional, organism-based. Details: dose 3 mg/kg. Conditions: Mus musculus, at 3 mg/kg. The method, boiled down:
as §1

Data set [12] deals with Mus musculus. Kind of data set: Percent tumor weight inhibition (TWI) in athymic mice at an optimal dose of 3 mg/kg in […] cells. It counts as functional, organism-based. Details: dose 3 mg/kg.
The subject of data set [13] is MX1. Kind of data set: Percent tumor weight inhibition (TWI) in athymic mice at an optimal dose of 3 mg/kg in breast MX-1 cells. It counts as functional, organism-based. Details: dose 3 mg/kg. As to conditions: Mus musculus.
Data set [14] concerns Colon 26. Kind of data set: Antitumor activity against murine tumor cells Colon 26 in BALB / C mice administered 1 mg/Kg intraperitoneally on days 1,5, and 9 relative to tumor inoculation. Conditions: Mus musculus. The class given is functional. Summed up: as §2
Data set [15] has as its system B16. Kind of data set: Antitumor activity against murine tumor cells B16 in C57BC mice administered 0.4 mg/kg intraperitoneally on days 1-9 relative to tumor inoculation. Details: dose 0.4 mg/kg. Conditions: Mus musculus, at 0.4 mg/kg. The class given is functional, organism-based. The method, boiled down: as §3
The subject of data set [16] is B16. Kind of data set: Antitumor activity against murine tumor cells B16 in C57BC mice administered 0.2 mg/Kg intraperitoneally on days 1-9 relative to tumor inoculation. Conditions: Mus musculus. It counts as functional. The method, boiled down: as §3
The test system of data set [17] is B16. Kind of data set: Antitumor activity against murine tumor cells B16 in C57BC mice administered 6 mg/kg intraperitoneally on days 1-9 relative to tumor inoculation. It counts as functional, organism-based. Details: dose 6 mg/kg. Conditions: Mus musculus, at 6 mg/kg. Summed up: as §3
For another data set, the system named is M5076. As to the kind of experiment: Antitumor activity against murine tumor cells M5076 in BDF1 mice administered 3 mg/Kg intraperitoneally on days 1,5, and 9 relative to tumor inoculation. As to conditions: Mus musculus. It counts as functional.
Data set [18] concerns Colon 26. As to the kind of experiment: Antitumor activity against murine tumor cells Colon 26 in BALB / C mice administered 3.1 mg/Kg intraperitoneally on days 1,5, and 9 relative to tumor inoculation. The class given is functional. Conditions: Mus musculus. The method, boiled down:
as §2

The test system of data set [19] is B16. Kind of data set: Antitumor activity against murine tumor cells B16 in C57BC mice administered 0.4 mg/Kg intraperitoneally on days 1-9 relative to tumor inoculation. The class given is functional. As to conditions: Mus musculus. The method, boiled down:
as §3

Data set [20] has as its system P388. As to the kind of experiment: Antitumor activity against murine tumor cells, P388 in BDF1 mice administered 6.2 mg/Kg intraperitoneally on days 1,5, and 9 relative to tumor inoculation. It counts as functional. As to conditions: Mus musculus. Summed up:
as §1

Data set [21] has as its system B16. As to the kind of experiment: Antitumor activity against murine tumor cells B16 in C57BC mice administered 1.5 mg/Kg intraperitoneally on days 1-9 relative to tumor inoculation. It counts as functional. Conditions: Mus musculus. Summed up: as §3
Data set [22] deals with P388. Kind of data set: Antitumor activity against murine tumor cells, P388 in BDF1 mice administered 3.2 mg/Kg intraperitoneally on days 1,5, and 9 relative to tumor inoculation. As to conditions: Mus musculus. It counts as functional. The method, boiled down:
as §1

Data set [23] relates to Colon 26. As to the kind of experiment: Antitumor activity against murine tumor cells Colon 26 in BALB / C mice administered 0.8 mg/Kg intraperitoneally on days 1,5, and 9 relative to tumor inoculation. As to conditions: Mus musculus. The class given is functional. Summed up: as §2
Data set [24] relates to L1210. As to the kind of experiment: Antitumor activity against murine tumor cells L1210 in BDF1 mice administered 1.5 mg/kg intraperitoneally on days 1,5, and 9 relative to tumor inoculation. As to conditions: Mus musculus, at 1.5 mg/kg. Details: dose 1.5 mg/kg. The class given is functional, organism-based. The method, boiled down:
as §1

In data set [25] the test system is L1210. Kind of data set: Antitumor activity against murine tumor cells L1210 in BDF1 mice administered 3.1 mg/kg intraperitoneally on days 1,5, and 9 relative to tumor inoculation. Details: dose 3.1 mg/kg. Conditions: Mus musculus, at 3.1 mg/kg. It counts as functional, organism-based. The method, boiled down:
as §1

Calls of active or inactive are those of the source. The rule behind the calls is not given here.

With “cis-Diamminedichloroplatinum (II) complex [listing 1 of 3 here]”, the S in [1] was 1 mg/mL.

“cis-Diamminedichloroplatinum (II) complex [listing 2 of 3 here]” had a S in data set [1] of 0.3 mg/mL.

On to CARBOPLATIN, for which the Increase was determined as 144% with P388 [2], 85% in the data set with Colon 26 [4], 43% with B16 [5] and 35% in the data set on L1210 [7]. The Increase result in the data set on L1210 [3] is “inactive”. Besides, the figures for the TWI in the data set on MX1 [6] and in the data set with Mus musculus [8] were 90% and 200%, respectively.

Take CISPLATIN: the Increase entry in the data set on L1210 [9] was “inactive”. Further, the Increase came to 96% with L1210 [10], 140% in the data set on P388 [11], 47% with Colon 26 [14] and 36% in the data set on B16 [15]. For the same substance, the TWI with Mus musculus [12] was determined as 200%; in the data set with MX1 [13] it was 86%.

For the substance “cis-Diamminedichloroplatinum (II) complex [listing 3 of 3 here]”, the Increase was 43% with B16 [16]; 53% in the data set on B16 [17]; 50% with L1210 [10]; 128% with M5076; 59% with Colon 26 [18]; 43% with B16 [19]. Also, the Increase with P388 [20] was 136%; in the data set on B16 [21], 36%; in the data set on P388 [22], 173%; with Colon 26 [23], 39%; in the data set with L1210 [24] it was 38%; in the data set with L1210 [25], 39%.
